Screening data as filed in PubChem BioAssay.
The list is not random: actives were taken first. Their share in the collection is about 2.6%.
SENP6 block: SENP6 protease inhibitors, primary screen, biochemical, luminescence, uHTS | Recombinant SENP6 catalytic domain, aminoluciferin luminescence | 330,000 tested, 1.8% active | inhibition, % at 10 µM | Sentrin-specific protease 6 (Homo sapiens), Q9GZR1;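 active means inhibition above about 50% at the single tested dose, limit read from the data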;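 further: plate controls were DMSO wells with enzyme for no effect and DMSO wells lacking enzyme for full effect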
SENP1 inh: human SENP1 catalytic domain inhibitors, primary screen, biochemical, FRET, uHTS; recombinant SENP1 catalytic domain, CyPet-SUMO1-YPet FRET cleavage; AID 624204, 2012; inhibition, % at 10 µM; 360,000 tested, 0.21% active; Sentrin-specific protease 1 (Homo sapiens), Q9P0U3;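 active means inhibition at least 30% at 10 µM, raw YFP signal under a set limit, fluorescence ratio 0.5 to 1.5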;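 further: 0% = enzyme with DMSO and 100% = no enzyme wells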
Target sequence (Q9P0U3 419-644 limits assumed): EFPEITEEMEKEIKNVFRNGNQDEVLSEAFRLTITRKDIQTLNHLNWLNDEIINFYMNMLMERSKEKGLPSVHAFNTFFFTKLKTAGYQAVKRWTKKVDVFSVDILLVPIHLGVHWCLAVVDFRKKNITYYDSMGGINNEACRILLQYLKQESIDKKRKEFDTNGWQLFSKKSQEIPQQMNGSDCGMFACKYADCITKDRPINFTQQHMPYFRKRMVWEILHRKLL
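Material: hSENP1 catalytic domain, recombinant; medium: Tris pH 8 with BME, BSA, NP40 and catalase; compound: single concentration of 10 µM compound, 0.5% DMSO final; technique: FRET read of cyan and yellow fluorescence; timing: 50 min enzyme reaction, room temperature, light-protected; reagent: SFCypet-SUMO1-SFYpet substrate at 25 nM; control set: no-enzyme low, enzyme-DMSO high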
SENP8 block-1: SENP8 protease inhibitors, primary screen, biochemical, luminescence. inhibition, % at 10 µM. 330,000 tested, 1.2% active. Sentrin-specific protease 8 (Homo sapiens), Q96LD8. purified SENP8, Z-RLRGG-aminoluciferin cleavage; in the data active means inhibition above about 50%
Target sequence (Q96LD8 whole entry, looked up): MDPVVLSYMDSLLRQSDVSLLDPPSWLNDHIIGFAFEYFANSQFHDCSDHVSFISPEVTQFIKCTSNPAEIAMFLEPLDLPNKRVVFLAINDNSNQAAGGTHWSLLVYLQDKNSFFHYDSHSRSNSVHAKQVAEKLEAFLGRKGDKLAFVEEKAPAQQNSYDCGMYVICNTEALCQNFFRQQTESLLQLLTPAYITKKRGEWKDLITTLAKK
SENP7 inh: SENP7 protease inhibitors, primary screen, biochemical, luminescence, uHTS; AID 434973, 2010; Sentrin-specific protease 7 (Homo sapiens), Q9BQF6; 330,000 tested, 1.5% active; inhibition, % at 5 µM; recombinant SENP7, Z-RLRGG-aminoluciferin luminescence, 40 min;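 active means inhibition above about 50% at the single test dose, limit read from the data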;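 further: plate controls were DMSO with enzyme for no effect and no enzyme buffer wells for full effect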
SENP8 block-2: human SENP8 protease inhibitors, primary screen, biochemical, fluorescence, Nedd8 protein substrate, uHTS; Sentrin-specific protease 8 (Homo sapiens), Q96LD8; recombinant SENP8; inhibition, % at 20 µM; 360,000 tested, 0.64% active; AID 602440, 2012; in the data active means inhibition mostly above about 40%, no sharp cut-off; inactive means mostly below about 27%
Platelet DG rel: inhibitors of platelet dense granule secretion, primary screen, cell-based, MLPCN, human platelets; human platelet-rich plasma, SFLLRN dense granule ATP release, luminescence; inhibition, %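 (compounds screened at 7.5 µM in platelet-rich plasma)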; 300,000 tested, 0.22% active; AID 1663, 2009;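 active means mean replicate score, as percent of positive control, at or above 50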
SENP8 conf: SENP8 protease inhibitors, retest, confirmation, biochemical, luminescence, single concentration. shares compounds with SENP7 inh. Recombinant SENP8, Z-RLRGG-aminoluciferin luminescence, 60 min. inhibition, % at 12.5 µM. 6,200 tested, 40% active. AID 488912, 2010;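 active means mean inhibition across replicates above about 50%, limit read from the data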
SENP6 confirm: SENP6 protease inhibitors, confirmation, biochemical, luminescence, single concentration; AID 488915, 2010; shares compounds with SENP7 inh; inhibition, % at 12.5 µM; recombinant SENP6, Z-RLRGG-aminoluciferin luminescence; 6,200 tested, 58% active
SENP7 conf: SENP7 protease inhibitors, retest, confirmation, biochemical, luminescence, single concentration; inhibition, % at 12.5 µM; recombinant SENP7, Z-RLRGG-aminoluciferin luminescence, 40 min; shares compounds with SENP7 inh; 6,200 tested, 69% active
Casp3 select: caspase-3 protease inhibitors, confirmation, selectivity assay for SENP inhibitor project, biochemical, single concentration. shares compounds with SENP7 inh. purified caspase-3, Z-DEVD-aminoluciferin luminescence, 60 min. inhibition, % at 12.5 µM. 6,200 tested, 60% active;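 active means mean inhibition above about 50%, limit read from the data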;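 further: plate controls were enzyme with DMSO for no effect and wells without caspase-3 for full effect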
Target sequence (P42574 28-227 limits assumed): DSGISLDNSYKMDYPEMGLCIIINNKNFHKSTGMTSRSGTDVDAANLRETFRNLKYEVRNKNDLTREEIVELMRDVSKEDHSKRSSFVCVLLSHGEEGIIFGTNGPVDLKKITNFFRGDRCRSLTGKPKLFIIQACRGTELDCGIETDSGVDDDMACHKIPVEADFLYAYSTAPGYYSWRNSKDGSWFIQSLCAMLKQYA
SENP luc ctr: counter-screen for SENP inhibitors: luminescence interference; shares compounds with SENP7 inh; Pre-incubated SENP8/Z-RLRGG-aminoluciferin, luciferase luminescence interference; inhibition, % at 12.5 µM; 6,200 tested, 39% active;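 active means mean inhibition above about 50% when retested at one dose, limit read from the data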;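 further: plate controls were DMSO wells with completed reaction for no effect and substrate without enzyme for full effect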
* hit, by the source's call; / = not tested or not shown.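 How the source made its calls, unless noted: active means mean inhibition above about 50% in the one-dose retest (limit read from the data); inactive means the rest.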

SMILES	SENP6 block	SENP1 inh	SENP8 block-1	SENP7 inh	SENP8 block-2	Platelet DG rel	SENP8 conf	SENP6 confirm	SENP7 conf	Casp3 select	SENP luc ctr
O=[N+]([O-])c1ccc(OCCCOc2cccc3cccnc23)cc1	11.7	0.6	7.4	-6.7	7.2	-7.2	/	/	/	/	/
COc1ccccc1-c1c(C#N)c(N)nc2c1CCc1ccccc1-2	96.3*	-25.8	77.6*	78.0*	-393.8	-7.6	7.3	8.0	12.3	3.3	2.8
O=[N+]([O-])c1ccc2nc(-c3ccccc3)oc2c1	77.5*	3.5	63.4*	71.1*	19.0	-1.8	54.3*	58.8*	78.3*	70.2*	22.1
O=C(c1ccccc1)c1ccc(N2CCOCC2)cc1	/	0.2	/	/	-53.7	/	/	/	/	/	/
COCCNC(=O)c1ccc(NS(=O)(=O)c2cc(C)ccc2C)cc1	-9.1	3.3	-15.1	5.6	14.9	13.2	/	/	/	/	/
Cc1ccc(-c2nc3n(n2)Cc2ccccc2-3)cc1	97.3*	1.5	96.2*	99.2*	13.6	18.1	80.0*	91.4*	103.1*	98.1*	67.6*
Nc1nc(Br)c2c(F)cccc2c1-c1ccccc1	11.5	-111.3	-13.7	-5.4	-81.3	8.6	/	/	/	/	/
CCc1ccc(C(=O)CCC2CCCCC2=O)cc1 (centres undefined)	-16.3	2.7	-8.9	4.0	0.7	1.2	/	/	/	/	/
Cc1csc2c(=O)sc(NC(=O)c3ccco3)nc12	1.8	-169.3	-6.6	-1.0	-95.7	2.5	/	/	/	/	/
Nc1c(C(=O)O)ccc2c1C(=O)c1ccccc1C2=O	-8.6	5.5	54.1*	3.5	28.7	8.2	68.8*	66.2*	83.4*	78.7*	72.8*
O=C(CCCN1C(=O)S/C(=C/c2ccccc2)C1=S)Nc1ccc(C(=O)O)cc1	66.0*	-20.7	72.0*	45.1	12.4	-7.5	11.4	51.6*	71.5*	46.0	19.7
COc1cccc(/C=C2\CCC(C3CCCC3)C2=O)c1 (centres undefined)	50.3*	0.9	39.8	20.8	11.8	11.5	47.5	47.6	66.5*	34.1	26.2
Cc1ccc(-c2csc(Nc3ccccn3)n2)cc1	91.4*	1.1	87.2*	88.9*	4.0	6.2	92.2*	92.1*	98.1*	68.7*	77.1*
CCOc1ccc(NC(=O)c2ccccn2)cc1	91.4*	8.9	81.3*	92.3*	6.1	31.0	91.6*	91.9*	100.0*	95.6*	89.1*
O=C(Nc1ccc(-c2nc3ccccc3[nH]2)cc1)C1CCCO1 (centres undefined)	87.2*	-0.7	87.7*	93.2*	-94.8	87.3*	92.4*	92.5*	99.3*	96.2*	78.7*
CN(C)c1ccc(C(=O)Nc2nc3c(s2)CCCC3)cc1	95.4*	-0.1	93.7*	98.1*	-397.2	20.1	13.5	69.3*	82.2*	58.5*	38.1
O=C(Nc1ccc(S(=O)(=O)N2CCOCC2)cc1)c1ccc(CN2CCc3ccccc3C2)cc1	-10.2	/	1.4	6.0	/	-16.3	/	/	/	/	/
COC(=O)c1ccc(N/C=C/C(=O)c2ccccc2)cc1	89.5*	-44.3	75.0*	95.8*	-348.4	35.6	-23.1	-11.4	0.6	-2.8	-1.7
Cc1ccc(NC(=O)CSc2ccccc2)cc1S(=O)(=O)N1CCCCC1	6.5	-0.6	4.1	2.9	13.1	/	/	/	/	/	/
CN(C)c1ccc(N/C=C/C(=O)c2ccc(F)cc2)cc1	98.4*	66.7*	94.1*	99.9*	35.5	95.3*	2.8	61.4*	25.9	71.2*	17.4
CCn1c(/C=C/c2c(C)n(CC)c3ccccc23)nc2ccccc2c1=O	14.3	-29.2	2.3	1.4	-109.0	-20.2	/	/	/	/	/
CCOC(=O)CSC1=NC(=O)/C(=C\c2ccc(Cl)cc2)S1	34.3	6.0	46.0	33.7	24.7	3.2	/	/	/	/	/
O=C(Nc1cccc(S(=O)(=O)N2CCCC2)c1)[C@@H]1O[C@H](CO)[C@H](O)[C@H](O)[C@H]1O	/	-1.1	/	/	19.1	/	/	/	/	/	/
COc1ccc(O)c(-c2cc(-c3ccc(F)cc3)n[nH]2)c1	56.1*	-2.7	40.0	43.2	-9.8	1.6	61.5*	58.9*	77.6*	20.4	68.3*
CCc1nc2c(OCc3ccccc3C)cccn2c1N(C)C(=O)C(C)C	/	1.0	/	/	11.7	/	/	/	/	/	/
SMILES	SENP6 block	SENP1 inh	SENP8 block-1	SENP7 inh	SENP8 block-2	Platelet DG rel	SENP8 conf	SENP6 confirm	SENP7 conf	Casp3 select	SENP luc ctr
COc1ccc(NC(=S)Nc2cccc3cnccc23)cc1	88.3*	-3.7	-7.2	66.6*	-30.7	12.0	10.9	39.5	21.7	6.7	4.3
COC(=O)c1ccc(CSc2nc3ccccc3o2)cc1	85.3*	0.9	86.7*	91.1*	15.7	2.7	-24.5	90.7*	99.9*	80.0*	65.1*
Cn1c(SCC(=O)N2CCOCC2)nnc1-c1cnccn1	-17.4	-0.8	-9.7	-11.8	8.8	8.1	/	/	/	/	/
CCOc1ccc(OCc2cccc(C(=O)N3CCCC3)c2)cc1	12.5	0.9	9.1	8.1	-0.5	2.2	/	/	/	/	/
Cc1cccc(-c2noc(-c3ccc4c(c3)OCO4)n2)c1	81.9*	-0.3	70.4*	100.5*	-10.0	20.4	4.1	38.4	47.0	36.7	29.7
O=c1[nH]c2ccccc2nc1/C=C/c1ccccc1	10.3	-21.0	56.0*	56.3*	-395.1	4.0	14.4	27.0	49.1	41.6	16.1
COCCn1c(SCc2nc3ccccc3c(=O)[nH]2)nnc1-c1ccncc1	7.3	-4.6	-4.4	-0.3	3.2	-7.3	/	/	/	/	/
Fc1ccccc1-c1nc(-c2ccc(-c3nn[nH]n3)cc2)no1	97.0*	-3.5	96.2*	91.7*	-236.4	/	98.0*	98.5*	102.2*	96.3*	97.6*
